# Reference: ChEMBL document CHEMBL1124186, “Synthesis and evaluation of tylosin-related macrolides modified at the aldehyde function: a new series of orally effective antibiotics” (1988)
# What was measured:
# Haemophilus influenzae [1] = assay: In vitro antimicrobial activity against aerobic bacteria Haemophilus influenzae 76; format: functional
# Haemophilus influenzae [2] = assay: In vitro antimicrobial activity against aerobic bacteria Haemophilus influenzae MX366,; format: functional
# Haemophilus influenzae [3] = assay: In vitro antimicrobial activity against Haemophilus influenzae.; format: functional
# Mus musculus [4] = assay: Peripheral plasma levels in mice after oral administration of 50 mg/kg dose for 2 hr; format: functional, organism-based; set-up: dose 50 mg/kg
# In short: (§1)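 Mice were given the compound orally and sampled for peripheral plasma at each time point. Plasma was assayed microbiologically against Micrococcus luteus seeded in Antibiotic Medium 1. Inhibition zone sizes were read, and concentrations were calculated from each compound's own standard curve. Each value is the mean of five mice per time point.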
# Mus musculus [5] = assay: Peripheral plasma levels in mice after oral administration of 100 mg/kg dose for 4 hr; format: functional, organism-based; set-up: dose 100 mg/kg; in short: as §1
# Mus musculus [6] = assay: Peripheral plasma levels in mice after oral administration of 50 mg/kg dose for 0.25 hr; format: functional, organism-based; set-up: dose 50 mg/kg; in short: as §1
# Mus musculus [7] = assay: Peripheral plasma levels in mice after oral administration of 100 mg/kg dose for 0.25 hr; format: functional, organism-based; set-up: dose 100 mg/kg; in short: as §1
# Mus musculus [8] = assay: Peripheral plasma levels in mice after oral administration of 100 mg/kg dose for 0.5 hr; format: functional, organism-based; set-up: dose 100 mg/kg; in short: as §1
# Mus musculus [9] = assay: Peripheral plasma levels in mice after oral administration of 100 mg/kg dose for 1 hr; format: functional, organism-based; set-up: dose 100 mg/kg; in short: as §1
# Mus musculus [10] = assay: Peripheral plasma levels in mice after oral administration of 100 mg/kg dose for 2 hr; format: functional, organism-based; set-up: dose 100 mg/kg; in short: as §1
# Mus musculus [11] = assay: Peripheral plasma levels in mice after oral administration of 50 mg/kg dose for 1 hr; format: functional, organism-based; set-up: dose 50 mg/kg; in short: as §1
# Rattus norvegicus [12] = assay: Peripheral plasma levels in rats after oral administration of 100 mg/kg dose for 0.25 hr; format: functional, organism-based; set-up: dose 100 mg/kg
# In short: (§2)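 Rats received 100 mg/kg orally and were sampled for peripheral plasma. Concentrations were measured by Micrococcus luteus agar-diffusion microbiological assay in Antibiotic Medium 1, with zone sizes converted using the standard curve for the appropriate compound. Each value is the average of three rats per time point.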
# Rattus norvegicus [13] = assay: Peripheral plasma levels in rats after oral administration of 100 mg/kg dose for 0.5 hr; format: functional, organism-based; set-up: dose 100 mg/kg; in short: as §2
# Rattus norvegicus [14] = assay: Peripheral plasma levels in rats after oral administration of 100 mg/kg dose for 1 hr; format: functional, organism-based; set-up: dose 100 mg/kg; in short: as §2
# Rattus norvegicus [15] = assay: Peripheral plasma levels in rats after oral administration of 100 mg/kg dose for 2 hr; format: functional, organism-based; set-up: dose 100 mg/kg; in short: as §2
# Rattus norvegicus [16] = assay: Peripheral plasma levels in rats after oral administration of 100 mg/kg dose for 4 hr; format: functional, organism-based; set-up: dose 100 mg/kg; in short: as §2
# Streptococcus [17] = assay: In vitro antimicrobial activity against aerobic bacteria Streptococcus B 14; format: functional
# Streptococcus [18] = assay: In vitro antimicrobial activity against aerobic bacteria Streptococcus B 8; format: functional
# Streptococcus [19] = assay: In vitro antimicrobial activity against aerobic bacteria Streptococcus C 24; format: functional
# Streptococcus [20] = assay: In vitro antimicrobial activity against aerobic bacteria Streptococcus D 8043; format: functional
# Streptococcus [21] = assay: In vitro antimicrobial activity against aerobic bacteria Streptococcus D 9960; format: functional
# Streptococcus [22] = assay: In vitro antimicrobial activity against aerobic bacteria Streptococcus G Kruder; format: functional; conditions: Streptococcus; read-out: MIC
# [23] = tested on: Staphylococcus epidermidis; assay: In vitro antimicrobial activity against aerobic bacteria Streptococcus epi 270; format: functional
# Staphylococcus aureus [24] = assay: In vitro antimicrobial activity against Staphylococcus aureus X1; format: functional
# Staphylococcus aureus [25] = assay: In vitro antimicrobial activity against aerobic bacteria Staphylococcus aureus 513E; format: functional
# Staphylococcus aureus [26] = assay: In vitro antimicrobial activity against aerobic bacteria Staphylococcus aureus V140,; format: functional
# Staphylococcus aureus [27] = assay: In vitro antimicrobial activity against aerobic bacteria Staphylococcus aureus V41; format: functional
# Staphylococcus aureus [28] = assay: In vitro antimicrobial activity against aerobic bacteria Staphylococcus aureus X400; format: functional
# Streptococcus pyogenes [29] = assay: In vivo effective dose xperimental infections in rodent caused by Streptococcus pyogenes C203 when administered sc; format: functional
# Streptococcus pneumoniae [30] = assay: In vitro antimicrobial activity against aerobic bacteria Streptococcus pneumoniae B1-438; format: functional, streptococcus pneum
# Streptococcus sanguinis = assay: In vitro antimicrobial activity against aerobic bacteria Streptococcus sanguis MX132; format: functional
# [31] = tested on: Staphylococcus epidermidis; assay: In vitro antimicrobial activity against Staphylococcus epidermidis EPI1; format: functional
# [32] = tested on: Staphylococcus epidermidis; assay: In vitro antimicrobial activity against aerobic bacteria Streptococcus epi 222; format: functional
# Enterococcus faecium = assay: In vitro antimicrobial activity against Streptococcus faecium X66; format: functional, streptococcus fae-cium
# Streptococcus pyogenes [33] = assay: In vitro antimicrobial activity against Streptococcus pyogenes C203; format: functional
# Streptococcus viridans = assay: In vitro antimicrobial activity against aerobic bacteria Streptococcus viridans 9943; format: functional
# Streptococcus [34] = assay: In vitro antimicrobial activity against aerobic bacteria Streptococcus B 5; format: functional
# Staphylococcus aureus [35] = assay: In vitro antimicrobial activity against aerobic bacteria Staphylococcus aureus V135; format: functional
# Mus musculus [36] = assay: Peripheral plasma levels in mice after oral administration of 50 mg/kg dose for 0.5 hr; format: functional, organism-based; set-up: dose 50 mg/kg; in short: as §1
# Streptococcus [37] = assay: In vitro antimicrobial activity against aerobic bacteria Streptococcus D 2041; format: functional
# Bacteroides fragilis [38] = assay: In vitro antimicrobial activity against anaerobic bacteria bacteroides fragilis 111; format: functional
# Bacteroides fragilis [39] = assay: In vitro antimicrobial activity against anaerobic bacteria bacteroides fragilis 1877; format: functional
# Bacteroides fragilis [40] = assay: In vitro antimicrobial activity against anaerobic bacteria bacteroides fragilis 1936B,; format: functional
# Eikenella corrodens = assay: In vitro antimicrobial activity against anaerobic bacteria bacteroides corrodens 1874; format: functional
# Phocaeicola vulgatus = assay: In vitro antimicrobial activity against anaerobic bacteria bacteroides vulgatus 1211; format: functional
# [41] = tested on: Prevotella melaninogenica; assay: In vitro antimicrobial activity against anaerobic bacteria bacteroides melaninogenicus 1856,; format: functional
# [42] = tested on: Bacteroides thetaiotaomicron; assay: In vitro antimicrobial activity against anaerobic bacteria bacteroides thetaiotaomicron 1438; format: functional
# Clostridioides difficile = assay: In vitro antimicrobial activity against anaerobic bacteria Clostridium difficile 2994; format: functional
# Clostridium perfringens = assay: In vitro antimicrobial activity against anaerobic bacteria clostridium perfringens 81,; format: functional
# Clostridium septicum = assay: In vitro antimicrobial activity against anaerobic bacteria clostridium septicum 1128; format: functional
# Chlamydia trachomatis = assay: In vitro antimicrobial activity against chlamydia trachomatis.; format: functional
# Fusobacterium = assay: In vitro antimicrobial activity against anaerobic bacteria fusobacterium symbiosum 1470; format: functional
# [43] = tested on: Haemophilus parainfluenzae; assay: In vitro antimicrobial activity against aerobic bacteria Haemophilus parainfluenzae 9796; format: functional
# [44] = In vitro antimicrobial activity against anaerobic bacteria peptostreptococcus intermedius 1264; format: functional
# [45] = tested on: Peptoniphilus asaccharolyticus; assay: In vitro antimicrobial activity against anaerobic bacteria peptococcus asaccharolyticus 1302; format: functional
# Anaerococcus prevotii = assay: In vitro antimicrobial activity against anaerobic bacteria peptococcus prevoti 1281; format: functional
# Cutibacterium acnes = assay: In vitro antimicrobial activity against anaerobic bacteria propionibacterium acnes 79; format: functional
# Streptococcus pyogenes [46] = assay: In vivo effective dose against Streptococcus pyogenes C203 when administered orally; format: functional; conditions: po
# Streptococcus pyogenes [47] = assay: In vivo effective dose against Streptococcus pyogenes C203 when administered sc; format: functional
# Streptococcus pneumoniae [48] = assay: In vitro antimicrobial activity against Streptococcus pneumoniae; format: functional
# Haemophilus influenzae [49] = assay: In vitro antimicrobial activity against aerobic bacteria Haemophilus influenzae 465; format: functional
# [50] = tested on: Prevotella melaninogenica; assay: In vitro antimicrobial activity against anaerobic bacteria bacteroides melaninogenicus 2736; format: functional
# [51] = tested on: Fusobacterium necrophorum; assay: In vitro antimicrobial activity against anaerobic bacteria usobacterium necrophorum 6054A; format: functional
# Collinsella aerofaciens = assay: In vitro antimicrobial activity against anaerobic bacteria eubacterium aerofaciens 1235; format: functional
# [52] = tested on: Peptostreptococcus anaerobius; assay: In vitro antimicrobial activity against anaerobic bacteria eubacterium peptostreptococcus anaerobius 1428,; format: functional
# Streptococcus pyogenes [53] = assay: Antimicrobial activity against Streptococcus pyogenes C203; format: functional
compound,measurement,setting,value
CC[C@H]1OC(=O)C[C@@H](O)[C@H](C)[C@@H](O[C@@H]2O[C@H](C)[C@@H](O[C@H]3C[C@@](C)(O)[C@@H](O)[C@H](C)O3)[C@H](N(C)C)[C@H]2O)[C@@H](CCOc2ccccc2)C[C@@H](C)C(=O)/C=C/C(C)=C/[C@@H]1CO[C@@H]1O[C@H](C)[C@@H](O)[C@@H](OC)[C@H]1OC,MIC,Haemophilus influenzae [1],> 128 µg/mL
same,MIC,Haemophilus influenzae [2],128 µg/mL
same,MIC,Haemophilus influenzae [3],> 128 µg/mL
same,Concentration,Mus musculus [4],1.2 µg/mL
same,Concentration,Mus musculus [5],3.5 µg/mL
same,Concentration,Mus musculus [6],1.6 µg/mL
same,Concentration,Mus musculus [7],7.9 µg/mL
same,Concentration,Mus musculus [8],7.4 µg/mL
same,Concentration,Mus musculus [9],6 µg/mL
same,Concentration,Mus musculus [10],4 µg/mL
same,Concentration,Mus musculus [11],2.3 µg/mL
same,Concentration,Rattus norvegicus [12],0.2 µg/mL
same,Concentration,Rattus norvegicus [13],0.6 µg/mL
same,Concentration,Rattus norvegicus [14],2 µg/mL
same,Concentration,Rattus norvegicus [15],2.7 µg/mL
same,Concentration,Rattus norvegicus [16],2.6 µg/mL
same,MIC,Streptococcus [17],128 µg/mL
same,MIC,Streptococcus [18],128 µg/mL
same,MIC,Streptococcus [19],1 µg/mL
same,MIC,Streptococcus [20],128 µg/mL
same,MIC,Streptococcus [21],128 µg/mL
same,MIC,Streptococcus [22],> 128 µg/mL
same,MIC,[23],> 128 µg/mL
same,MIC,Staphylococcus aureus [24],1 µg/mL
same,MIC,Staphylococcus aureus [25],1 µg/mL
same,MIC,Staphylococcus aureus [26],2 µg/mL
same,MIC,Staphylococcus aureus [27],1 µg/mL
same,MIC,Staphylococcus aureus [28],2 µg/mL
same,ED50,Streptococcus pyogenes [29],> 6.3 mg/kg
same,MIC,Streptococcus pneumoniae [30],> 128 µg/mL
same,MIC,Streptococcus sanguinis,8 µg/mL
same,MIC,[31],1 µg/mL
same,MIC,[32],1 µg/mL
same,MIC,Enterococcus faecium,128 µg/mL
same,MIC,Streptococcus pyogenes [33],2 µg/mL
same,MIC,Streptococcus viridans,> 128 µg/mL
same,MIC,Streptococcus [34],128 µg/mL
same,MIC,Staphylococcus aureus [35],1 µg/mL
same,Concentration,Mus musculus [36],2 µg/mL
same,MIC,Streptococcus [37],> 128 µg/mL
CC[C@H]1OC(=O)C[C@@H](O)[C@H](C)[C@@H](O[C@@H]2O[C@H](C)[C@@H](O[C@H]3C[C@@](C)(O)[C@@H](O)[C@H](C)O3)[C@H](N(C)C)[C@H]2O)[C@@H](CC=O)C[C@@H](C)C(=O)/C=C/C(C)=C/[C@@H]1CO,MIC,Bacteroides fragilis [38],2 µg/mL
same,MIC,Bacteroides fragilis [39],4 µg/mL
same,MIC,Bacteroides fragilis [40],2 µg/mL
same,MIC,Eikenella corrodens,2 µg/mL
same,MIC,Phocaeicola vulgatus,2 µg/mL
same,MIC,[41],0.5 µg/mL
same,MIC,[42],2 µg/mL
same,MIC,Clostridioides difficile,1 µg/mL
same,MIC,Clostridium perfringens,0.5 µg/mL
same,MIC,Clostridium septicum,0.5 µg/mL
same,MIC,Chlamydia trachomatis,1 µg/mL
same,MIC,Fusobacterium,0.5 µg/mL
same,MIC,Haemophilus influenzae [1],4 µg/mL
same,MIC,Haemophilus influenzae [2],2 µg/mL
same,MIC,Haemophilus influenzae [3],4 µg/mL
same,MIC,[43],8 µg/mL
same,MIC,[44],0.25 µg/mL
same,MIC,[45],< 0.03 µg/mL
same,MIC,Anaerococcus prevotii,8 µg/mL
same,MIC,Cutibacterium acnes,0.25 µg/mL
same,MIC,Streptococcus [18],0.25 µg/mL
same,MIC,Streptococcus [19],0.25 µg/mL
same,MIC,Streptococcus [20],0.5 µg/mL
same,MIC,Streptococcus [21],1 µg/mL
same,MIC,Streptococcus [22],0.25 µg/mL
same,MIC,[23],> 128 µg/mL
same,MIC,Staphylococcus aureus [24],1 µg/mL
same,MIC,Staphylococcus aureus [25],1 µg/mL
same,MIC,Staphylococcus aureus [26],2 µg/mL
same,MIC,Staphylococcus aureus [27],1 µg/mL
same,MIC,Staphylococcus aureus [28],2 µg/mL
same,MIC,Streptococcus pneumoniae [30],128 µg/mL
same,ED50,Streptococcus pyogenes [46],82 mg/kg
same,ED50,Streptococcus pyogenes [47],1.9 mg/kg
same,MIC,Streptococcus sanguinis,0.25 µg/mL
same,MIC,Streptococcus pneumoniae [48],0.5 µg/mL
same,MIC,[31],1 µg/mL
same,MIC,[32],0.25 µg/mL
same,MIC,Enterococcus faecium,1 µg/mL
same,MIC,Streptococcus pyogenes [33],0.25 µg/mL
same,MIC,Streptococcus viridans,> 128 µg/mL
same,MIC,Streptococcus [34],0.5 µg/mL
same,MIC,Staphylococcus aureus [35],2 µg/mL
same,MIC,Haemophilus influenzae [49],8 µg/mL
same,MIC,[50],2 µg/mL
same,MIC,[51],0.12 µg/mL
same,MIC,Collinsella aerofaciens,0.12 µg/mL
same,MIC,Streptococcus [37],0.5 µg/mL
same,MIC,[52],4 µg/mL
same,MIC,Streptococcus pyogenes [53],0.25 µg/mL
